One experiment deals with PANC-1. The experiment in a line: Antiproliferative activity against human PANC1 cells after 72 hrs by MTT assay. The format is functional, cell-based. The note with it: PANC-1, 72 h. In outline:
(§1)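 Cells grown in DMEM with 10% FBS and 1% penicillin-streptomycin at 37 °C, 5% CO2. Seeded at 4,000 to 5,000 cells/well, cultured one day, then exposed to compounds for 72 h at 1.25 to 40 μmol/L, five replicates per concentration. MTT absorbance read at 570 nm. IC50 from five-point dose-response curves; mean of at least three separate experiments.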
(Tetrazolium dyes change colour on reduction, which living cells bring about.)

A short description of experiment [1]: Antiproliferative activity against human HPDE6c7 cells after 72 hrs by MTT assay. The note with it: HPDE6c7, 72 h. The format is cell-based. The method in brief: as §1
The next experiment has as its system ASPC1. The experiment in a line: Antiproliferative activity against human Aspc-1 cells after 72 hrs by MTT assay. The class given is functional, cell-based. Conditions: ASPC1, 72 h. The method in brief: as §1
The next experiment concerns BXPC-3. The experiment in a line: Antiproliferative activity against human BxPC3 cells after 72 hrs by MTT assay. The class given is functional, cell-based. Conditions: BXPC-3, 72 h. The method in brief: as §1
A further experiment deals with Focal adhesion kinase 1 (Homo sapiens, UniProt Q05397). The experiment in a line: Inhibition of recombinant human N-terminal His-tagged FAK cytoplasmic domain (393 to 698 residues) expressed in baculovirus infected sf9 cells assessed as reduction in autophosphorylation after 60 mins by ADP-Glo kinase assay. The method in brief:
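ADP-Glo luminescence assay. The kinase reaction ran in 1× kinase buffer with compound at 1 to 200 nM, for 60 min at room temperature. ADP-Glo reagent was then added to stop the reaction and deplete leftover ATP (40 min, room temperature). Detection reagent converted ADP to ATP for luciferase read-out (30 min). IC50 from curve fitting, mean ± SE of three independent experiments.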
For orientation: In ADP-Glo the light output rises with the ADP produced.

Focal adhesion kinase 1, sequence (Q05397 whole entry, the tested form may be a part): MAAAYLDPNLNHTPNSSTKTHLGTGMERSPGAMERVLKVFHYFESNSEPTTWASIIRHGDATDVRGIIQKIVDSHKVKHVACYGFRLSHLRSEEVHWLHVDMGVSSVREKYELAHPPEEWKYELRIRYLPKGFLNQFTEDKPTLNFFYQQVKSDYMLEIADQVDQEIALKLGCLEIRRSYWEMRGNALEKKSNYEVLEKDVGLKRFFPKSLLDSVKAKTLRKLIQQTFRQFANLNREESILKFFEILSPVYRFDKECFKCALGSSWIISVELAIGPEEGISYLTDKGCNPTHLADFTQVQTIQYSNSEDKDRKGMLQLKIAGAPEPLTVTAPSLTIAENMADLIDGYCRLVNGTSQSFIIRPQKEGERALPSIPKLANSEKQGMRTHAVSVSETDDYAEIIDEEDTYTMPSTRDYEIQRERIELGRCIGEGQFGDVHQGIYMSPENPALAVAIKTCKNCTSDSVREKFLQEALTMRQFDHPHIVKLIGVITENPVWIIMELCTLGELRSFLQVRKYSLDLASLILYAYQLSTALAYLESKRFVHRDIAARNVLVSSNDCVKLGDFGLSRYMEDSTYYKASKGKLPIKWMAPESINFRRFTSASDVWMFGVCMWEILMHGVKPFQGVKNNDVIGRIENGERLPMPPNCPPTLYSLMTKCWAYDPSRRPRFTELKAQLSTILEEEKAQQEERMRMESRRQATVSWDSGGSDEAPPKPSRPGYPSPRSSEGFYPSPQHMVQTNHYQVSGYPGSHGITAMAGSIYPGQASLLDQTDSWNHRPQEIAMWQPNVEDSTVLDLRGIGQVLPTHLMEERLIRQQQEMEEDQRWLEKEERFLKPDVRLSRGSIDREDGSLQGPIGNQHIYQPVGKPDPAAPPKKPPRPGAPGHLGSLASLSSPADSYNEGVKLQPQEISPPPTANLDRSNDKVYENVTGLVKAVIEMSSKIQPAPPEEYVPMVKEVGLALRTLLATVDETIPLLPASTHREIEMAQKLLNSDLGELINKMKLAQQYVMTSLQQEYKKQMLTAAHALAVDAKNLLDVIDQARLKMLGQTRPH

By IC50 is commonly meant the concentration at which inhibition is half-maximal. Take `CCOP(=O)(CCCOc1ccc(Nc2ncc([N+](=O)[O-])c(Nc3ccccc3C(=O)NC)n2)cc1)OCC`: the half-maximal inhibitory concentration (IC50) in the experiment on PANC-1 was 25.4 µM; in experiment [1], 1.96 µM; in the experiment with ASPC1, 18.3 µM; with BXPC-3, 2040 nM; on Focal adhesion kinase 1 it was 6.18 nM.
For `CCOP(=O)(Cc1ccc(Nc2ncc([N+](=O)[O-])c(Nc3ccccc3C(=O)NC)n2)cc1)N1CCOCC1` (configuration not stated), the IC50 was > 40 µM in the experiment on PANC-1; 8.11 µM in experiment [1]; 6.42 µM in the experiment with ASPC1; 1020 nM with BXPC-3; 5.69 nM on Focal adhesion kinase 1.
With `CNC(=O)c1ccccc1Nc1nc(Nc2ccc(N3CCOCC3)cc2OC)ncc1Cl`, the figures for the IC50 (with PANC-1; in experiment [1]) were > 20 µM and 11.4 µM, respectively.
As for `CCOP(=O)(Cc1ccc(Nc2ncc(Cl)c(Nc3ccccc3C(=O)NC)n2)cc1)OCC`, the IC50 in the experiment with PANC-1 was found to be 14.8 µM; in experiment [1], 5.44 µM; in the experiment on ASPC1, 3.31 µM; with BXPC-3, 20 nM; at Focal adhesion kinase 1, 4.25 nM.
On to `CCOP(=O)(Cc1ccc(Nc2ncc([N+](=O)[O-])c(Nc3ccccc3C(=O)NC)n2)cc1)OCC`, for which the IC50 in the experiment on PANC-1 came out at 19.2 µM; in experiment [1] it was 4.6 µM; with ASPC1 it was 15.2 µM; with BXPC-3, 820 nM; at Focal adhesion kinase 1 it was 5.01 nM.
For the compound `CCOP(=O)(CCCOc1ccc(Nc2ncc(Cl)c(Nc3ccccc3C(=O)NC)n2)cc1)OCC`, the IC50 in the experiment with PANC-1 was 10.9 µM; in experiment [1] it was 4.43 µM; with ASPC1 it was 4.93 µM; in the experiment on BXPC-3 it was 1040 nM; on Focal adhesion kinase 1, 10.7 nM.

The values are drawn from ChEMBL document CHEMBL4177662, “Phosphamide-containing diphenylpyrimidine analogues (PA-DPPYs) as potent focal adhesion kinase (FAK) inhibitors with enhanced activity against pancreatic cancer cell lines” (Bioorg Med Chem, 2017).
